One experiment has as its system Pan troglodytes. The experiment can be described thus: Compound was tested for natriuretic activity in chimpanzee at 5 mg/kg dose activity is measured as microequivalent of Na+/minute; muequiv of Na+/min. The format is functional. The procedure, abridged:
(§1)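 Inulin iv gave GFR; urate and inulin clearances and Na+, K+, Cl- excretion were measured by AutoAnalyzer. Controls were three 20-min periods; compound was given orally in aqueous solution via nasal catheter. Response was the mean of eight 15-20 min periods, reported as treatment minus control from single experiments.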

Experiment [1] concerns Canis familiaris. Put plainly: Compound was tested for diuretic activity in dogs at 5 mg/kg dose after intravenous administration measured as microequivalent of Cl-/minute; 5/102 (Control/Drug treated). The format is functional, Canis lupus familiaris, Urine. A digest of the protocol:
(§2)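 Intravenous dog clearance study. A priming iv injection of 1.5 mL/kg isoosmotic pH 7.4 phosphate buffer (20 mg PO4/kg) was given first. This was followed by infusion of 3 mL/min pH 7.4 buffer containing 4% mannitol (6.9 mg PO4/min) throughout the experiment. Urinary Na+, K+ and Cl- were measured by standard methods. Each value is the mean of the two highest consecutive 15-min collections.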

Experiment [2] deals with Canis familiaris. The experiment can be described thus: Compound was tested for diuretic activity in dogs at 5 mg/kg dose after intravenous administration measured as microequivalent of K+/minute; 6/36 (Control/Drug treated). The class given is functional, Canis lupus familiaris, Urine. The procedure, abridged: as §2
The subject of experiment [3] is Canis familiaris. The experiment can be described thus: Compound was tested for diuretic activity in dogs at 5 mg/kg dose after intravenous administration measured as microequivalent of Na+/minute; 20/108 (Control/Drug treated). The class given is functional, Canis lupus familiaris, Urine.
In experiment [4] the test system is Rattus norvegicus. The experiment can be described thus: Natriuretic activity in rats at 27 mg/kg of dosage; mequiv of Na. The class given is functional. A digest of the protocol:
(§3)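 Rats housed three per metabolism cage received placebo vehicle or compound as a suspension in a final volume of 5.0 mL orally, with placebo groups run concurrently. Urine was collected over 0–5 h and analysed for Na+, K+ and Cl− by standard methods. Values are mequiv per cage, given as geometric means of three cages per dose level.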

In experiment [5] the test system is Rattus norvegicus. Put plainly: Natriuretic activity in rats at 3 mg/kg of dosage; mequiv of Na. The class given is functional. A digest of the protocol:
as §3

Experiment [6] concerns Rattus norvegicus. The experiment can be described thus: Natriuretic activity in rats at 81 mg/kg of dosage; mequiv of Na. The class given is functional. A digest of the protocol: as §3
For experiment [7], the system named is Rattus norvegicus. Put plainly: Natriuretic activity in rats at 9 mg/kg of dosage; mequiv of Na. The class given is functional. The procedure, abridged: as §3
Experiment [8] can be described thus: Compound was tested for natriuretic activity in chimpanzee at 5 mg/kg dose activity is measured as ratio of clearance of urate / […]; Curate/Cinulin. The class given is functional. A digest of the protocol:
as §1

In experiment [9] the test system is Canis familiaris. The experiment can be described thus: Compound was tested for diuretic activity in dogs at 5 mg/kg dose after oral administration measured as microequivalent of Cl-/minute. The class given is functional, Canis lupus familiaris, Urine. The procedure, abridged:
(§4)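 Oral dog test: water loading (250 mL po, then 500 mL 1 h later). One hour later bladders were emptied by catheter and compound or placebo given in gelatin capsules. Dogs were kept in metabolism cages. Voided urine plus catheterized bladder urine was pooled at 5 h, and Na+, K+ and Cl- were measured by standard methods. Geometric means are reported.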

The test system of experiment [10] is Canis familiaris. The experiment can be described thus: Compound was tested for diuretic activity in dogs at 5 mg/kg dose after oral administration measured as microequivalent of K+/minute. The class given is functional, Canis lupus familiaris, Urine. A digest of the protocol: as §4
Experiment [11] relates to Canis familiaris. Put plainly: Compound was tested for diuretic activity in dogs at 5 mg/kg dose after oral administration measured as microequivalent of Na+/minute. The format is functional, Canis lupus familiaris, Urine. A digest of the protocol:
as §4

In experiment [12] the test system is Canis familiaris. The experiment can be described thus: Compound was tested for diuretic activity in dogs at 5 mg/kg dose after intravenous administration measured as microequivalent of Na+/minute; 11/118 (Control/Drug treated). The class given is functional, Canis lupus familiaris, Urine.
In experiment [13] the test system is Canis familiaris. Put plainly: Compound was tested for diuretic activity in dogs at 5 mg/kg dose after intravenous administration measured as microequivalent of Cl-/minute; 43/54 (Control/Drug treated). The class given is functional, Canis lupus familiaris, Urine. The procedure, abridged: as §2
Experiment [14] concerns Canis familiaris. Put plainly: Compound was tested for diuretic activity in dogs at 5 mg/kg dose after intravenous administration measured as microequivalent of K+/minute; 6/35 (Control/Drug treated). The class given is functional, Canis lupus familiaris, Urine. The procedure, abridged: as §2
Experiment [15] relates to Canis familiaris. Put plainly: Diuretic activity in dogs following 5 mg/kg oral administration.
The subject of experiment [16] is Canis familiaris. Put plainly: Compound was tested for diuretic activity in dogs at 5 mg/kg dose after intravenous administration measured as microequivalent of Cl-/minute; 9/132 (Control/Drug treated). The class given is functional, Canis lupus familiaris, Urine. A digest of the protocol: as §2
Experiment [17] relates to Canis familiaris. The experiment can be described thus: Compound was tested for diuretic activity in dogs at 5 mg/kg dose after intravenous administration measured as microequivalent of Na+/minute; 22/144 (Control/Drug treated). The format is functional, Canis lupus familiaris, Urine.
The test system of experiment [18] is Canis familiaris. The experiment can be described thus: Diuretic activity in dogs following 5 mg/kg i.v. administration. The format is functional, Canis lupus familiaris, Urine. Conditions: route intravenous.
The subject of experiment [19] is Canis familiaris. Put plainly: Compound was tested for diuretic activity in dogs at 5 mg/kg dose after intravenous administration, activity is expressed as urine volume; 0.6/1.3. The class given is functional, Canis lupus familiaris.
In experiment [20] the test system is Canis familiaris. The experiment can be described thus: Compound was tested for diuretic activity in dogs at 5 mg/kg dose after intravenous administration measured as microequivalent of Cl-/minute; 5/156 (Control/Drug treated). The class given is functional, Canis lupus familiaris, Urine. A digest of the protocol: as §2
The test system of experiment [21] is Canis familiaris. Put plainly: Compound was tested for diuretic activity in dogs at 5 mg/kg dose after intravenous administration measured as microequivalent of K+/minute; 15/33 (Control/Drug treated). The class given is functional, Canis lupus familiaris, Urine. The procedure, abridged:
as §2

In experiment [22] the test system is Canis familiaris. Put plainly: Compound was tested for diuretic activity in dogs at 5 mg/kg dose after intravenous administration measured as microequivalent of Na+/minute; 12/166 (Control/Drug treated). The class given is functional, Canis lupus familiaris, Urine.

“And” between values parts separate entries of the source, which are not always exact repeats. Equal entries are not always repeated.

As for `O=C(Cc1ccccc1)c1cc2c(c(Cl)c1Cl)OC(C(=O)O)C2` (stereo not given), the Oral activity was found to be 513 in the experiment with Pan troglodytes; 126 in the experiment with Rattus norvegicus [4]; 25 with Rattus norvegicus [5]; 173 in the experiment on Rattus norvegicus [6]; 80 in the experiment on Rattus norvegicus [7]. Also, the Cl- excretion in the experiment on Canis familiaris [1] came to 102 µequiv/min. Besides, the K+ excretion in the experiment with Canis familiaris [2] was determined as 36 µequiv/min. In addition, the Na+ excretion with Canis familiaris [3] came to 108 µequiv/min. Besides, in [8], the Ratio is on record as 0.315.
`O=C(c1cccs1)c1cc2c(c(Cl)c1Cl)O[C@@H](C(=O)O)C2`: the Oral activity was 95 with Pan troglodytes; 4.3 with Canis familiaris [9]; 2.5 in the experiment with Canis familiaris [10]; 4.8 in the experiment on Canis familiaris [11]; 41 in the experiment with Rattus norvegicus [4]; 48 in the experiment on Rattus norvegicus [5]. In addition, the Oral activity is listed as 29 in the experiment on Rattus norvegicus [6] and 38 with Rattus norvegicus [7]. Moreover, the Na+ excretion with Canis familiaris [12] is 118 µequiv/min. For the same compound, the Cl- excretion in the experiment on Canis familiaris [13] was 54 µequiv/min. In addition, the K+ excretion in the experiment on Canis familiaris [14] is 35 µequiv/min. Besides, the Ratio in experiment [8] came to 0.454. The compound also showed a Urine volume with Canis familiaris [15] of 233 mL.
For `O=C(O)COc1ccc(C(=O)c2cccs2)c(Cl)c1Cl`, the Oral activity was determined as 318 in the experiment on Pan troglodytes; 5.4 with Canis familiaris [9]; 1.8 in the experiment with Canis familiaris [10]; 3.3 in the experiment with Canis familiaris [11]; 43 with Rattus norvegicus [4]; 7 in the experiment with Rattus norvegicus [5]. Moreover, the Oral activity in the experiment with Rattus norvegicus [6] worked out at 56; in the experiment with Rattus norvegicus [7], 15. Moreover, the Cl- excretion in the experiment on Canis familiaris [16] stood at 132 µequiv/min. Moreover, in the experiment on Canis familiaris [17], the Na+ excretion came out at 144 µequiv/min. The Ratio in experiment [8] is reported as 0.437. The Urine volume with Canis familiaris [15] worked out at 395 mL.
`O=C(c1cccs1)c1cc2c(c(Cl)c1Cl)OC(C(=O)O)C2` (stereo not given): the Oral activity is 1360 in the experiment on Pan troglodytes; 24.6 and 48.5 in the experiment with Canis familiaris [9] (5 mg/kg); 4.2 and 5.2 in the experiment with Canis familiaris [10] (5 mg/kg); 18.7 and 37.7 in the experiment on Canis familiaris [11] (5 mg/kg); 257 in the experiment on Rattus norvegicus [4]; 175 in the experiment with Rattus norvegicus [5]. The Oral activity with Rattus norvegicus [6] was 310; in the experiment with Rattus norvegicus [7], 191. Also, the Urine volume was 432 mL and 541 mL in the experiment on Canis familiaris [18]; 0.6 mL/min with Canis familiaris [19]. Besides, the Ratio in experiment [8] came out at 0.34.
With `NS(=O)(=O)c1cc2c(cc1Cl)NCNS2(=O)=O` [HYDROCHLOROTHIAZIDE], the Oral activity amounted to 144 in the experiment on Pan troglodytes and 112 in the experiment with Rattus norvegicus [7]. Also, the Cl- excretion with Canis familiaris [20] was 156 µequiv/min. In addition, the K+ excretion in the experiment with Canis familiaris [21] was 33 µequiv/min. Also, the Na+ excretion in the experiment on Canis familiaris [22] amounted to 166 µequiv/min.

The values are drawn from ChEMBL document CHEMBL1121663, “(Acylaryloxy)acetic acid diuretics. 3. 2,3-Dihydro-5-acyl-2-benzofurancarboxylic acids, a new class of uricosuric diuretics” (1981).
